The record followed here is ChEMBL document CHEMBL3867423, “New imidazolidineiminothione derivatives: Synthesis, spectral characterization and evaluation of antitumor, antiviral, antibacterial and antifungal activities” (Eur J Med Chem, 2016).

In one test the test system is Escherichia coli. Kind of test: Antibacterial activity against Escherichia coli ATCC 10536 at 5 mg after 24 hrs by agar well diffusion assay. The class given is functional. To be noted: ATCC 10536, 24 h, read-out: DIZ. In short, it runs like this:
(§1)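 Agar well diffusion. 100 µL inoculum (1×10⁸ CFU/mL bacteria, 1×10⁶ CFU/mL yeast) spread on nutrient agar (bacteria) or Sabouraud dextrose agar (fungi). 10 mm wells loaded with 100 µL of 5 mg/mL compound in DMSO. DMSO as negative control. Erythromycin (bacteria) or […] (fungi) at 5 mg/ml as standards. Plates incubated 24 h at 37 °C. Inhibition zone diameter (mm) measured, mean of triplicate.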

Test [1] is described as follows: Cytotoxicity against human HepG2 cells assessed as decrease in cell viability after 48 hrs by SRB assay. The format is functional, cell-based. In a few lines:
(§2)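 SRB assay. Cells seeded at 10⁴ per well and allowed to attach for 24 h. Exposed to 0, 5, 12.5, 25 and 50 µg/mL, triplicate wells per dose, for 48 h at 37 °C in 5% CO₂. Cells fixed and SRB-stained; excess dye removed with acetic acid, bound dye recovered in Tris-EDTA and read on an ELISA reader. IC50 read from the surviving-fraction curve.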
On the technique in general: In SRB staining, fixed cells bind dye roughly in proportion to their protein.

In test [2] the test system is Micrococcus luteus. In words: Antibacterial activity against Sarcina lutea at 5 mg after 24 hrs by agar well diffusion assay. The class given is functional. To be noted: read-out: DIZ. In a few lines:
as §1
Background: In agar diffusion tests the substance spreads into inoculated agar from a disc or well.

A further test deals with Pseudomonas aeruginosa. Kind of test: Antibacterial activity against Pseudomonas aeruginosa ATCC 25619 at 5 mg after 24 hrs by agar well diffusion assay. The class given is functional. To be noted: ATCC 25619, 24 h, read-out: DIZ. In a few lines:
as §1

In the next test the test system is Bacillus subtilis. Kind of test: Antibacterial activity against Bacillus subtilis NCTC 10400 at 5 mg after 24 hrs by agar well diffusion assay. The class given is functional. To be noted: NCTC 10400, 24 h, read-out: DIZ. In a few lines: as §1
The test system of a further test is Aspergillus niger. Kind of test: Antifungal activity against Aspergillus niger at 5 mg after 24 hrs by agar well diffusion assay. The class given is functional. To be noted: read-out: DIZ. In short, it runs like this:
as §1

The nature of test [3]: Cytotoxicity against human PC3 cells assessed as decrease in cell viability after 48 hrs by SRB assay. The class given is functional, cell-based. To be noted: pc-3. In a few lines:
as §2

A short description of test [4]: Cytotoxicity against human HCT116 cells assessed as decrease in cell viability after 48 hrs by SRB assay. The class given is functional, cell-based. As to conditions: hct-116. In short, it runs like this: as §2
The subject of a further test is Hepatovirus A. In words: Antiviral activity against Hepatitis A virus infected in African green monkey Vero cells by plaque formation assay. The class given is functional. Further details: concentration or dose not given beside the values.
Test [5] is described as follows: Antifungal activity against Penicillium chrysogenum at 5 mg after 24 hrs by agar well diffusion assay. The format is functional. In a few lines:
as §1

For the next test, the system named is Coxsackievirus B4. In words: Antiviral activity against human Coxsackie virus B4 infected in African green monkey Vero cells by plaque formation assay. The class given is functional. The arrangement: concentration or dose not given beside the values.
In a further test the test system is Bacillus pumilus. Kind of test: Antibacterial activity against Bacillus pumilus at 5 mg after 24 hrs by agar well diffusion assay. The class given is functional. As to conditions: read-out: DIZ. In short, it runs like this: as §1
Test [6] relates to Micrococcus luteus. Kind of test: Antibacterial activity against Micrococcus luteus ATCC 10240 at 5 mg after 24 hrs by agar well diffusion assay. To be noted: ATCC 10240, 24 h, read-out: DIZ. The format is functional. In short, it runs like this:
as §1

Test [7] is described as follows: Cytotoxicity against human MCF7 cells assessed as decrease in cell viability after 48 hrs by SRB assay. The class given is functional, cell-based. Further details: unit not given here. In short, it runs like this:
as §2

For a further test, the system named is Candida albicans. Kind of test: Antifungal activity against Candida albicans IMRU 3669 at 5 mg after 24 hrs by agar well diffusion assay. The format is functional. To be noted: IMRU 3669, 24 h, read-out: DIZ. In short, it runs like this: as §1
In the next test the test system is Human alphaherpesvirus 1. In words: Antiviral activity against HSV1 infected in African green monkey Vero cells by plaque formation assay. The arrangement: concentration or dose not given beside the values. The format is functional.

Molecules are shown by their SMILES.

For `N=C1C(=S)N(c2cc(Cl)cc(Cl)c2)C(=O)N1c1ccc(Cl)c(C(F)(F)F)c1`, the zone of inhibition at 5000 µg/disc is 18 mm in the test with Escherichia coli; 23 mm with Micrococcus luteus [2]; 21 mm with Pseudomonas aeruginosa; 20 mm with Bacillus subtilis; 12 mm in the test with Aspergillus niger; 21 mm with Bacillus pumilus. Further, the zone of inhibition at 5000 µg/disc turned out to be 21 mm in the test on Micrococcus luteus [6] and 22 mm with Candida albicans. For the same compound, the IC50 in test [1] is 0.028 µg; in [3], 0.039 µg; in test [4], 0.044 µg; in test [7], 0.024. Besides, the Activity in the test on Hepatovirus A was found to be 0%; with Coxsackievirus B4, 0%; in the test with Human alphaherpesvirus 1, 9.6%. The inhibition zone (IZ) in test [5] is 20 mm.

For the compound `Cc1ccc(F)cc1N1C(=N)C(=S)N(c2ccc(Br)cc2)C1=O`, the zone of inhibition at 5000 µg/disc in the test on Escherichia coli is 20 mm; in the test on Micrococcus luteus [2], 23 mm; with Pseudomonas aeruginosa, 21 mm; with Bacillus subtilis, 22 mm; with Aspergillus niger, 20 mm; in the test on Bacillus pumilus it was 21 mm. Further, the zone of inhibition at 5000 µg/disc in the test with Micrococcus luteus [6] and in the test on Candida albicans was 22 mm throughout. In addition, the Activity is listed as 36.2% with Hepatovirus A, 0% in the test with Coxsackievirus B4 and 43.1% in the test on Human alphaherpesvirus 1. The compound further came in with an inhibition zone (IZ) in [5] of 21 mm.

On to `CC[C@H]1OC(=O)[C@H](C)[C@@H](O[C@H]2C[C@@](C)(OC)[C@@H](O)[C@H](C)O2)[C@H](C)[C@@H](O[C@@H]2O[C@H](C)C[C@H](N(C)C)[C@H]2O)[C@](C)(O)C[C@@H](C)C(=O)[C@H](C)[C@@H](O)[C@]1(C)O` [ERYTHROMYCIN], for which the zone of inhibition at 5000 µg/disc came out at 37 mm with Escherichia coli; 44 mm in the test on Micrococcus luteus [2]; 30 mm in the test with Pseudomonas aeruginosa; 40 mm in the test on Bacillus subtilis; 32 mm in the test on Bacillus pumilus; 32 mm in the test with Micrococcus luteus [6].

In the case of `COc1ccc(N2C(=O)N(c3cccc(Cl)c3)C(=N)C2=S)c(OC)c1`, the zone of inhibition at 5000 µg/disc in the test on Escherichia coli was determined as 20 mm; with Micrococcus luteus [2], 28 mm; with Pseudomonas aeruginosa, 16 mm; in the test with Bacillus subtilis it was 20 mm; with Aspergillus niger it was 18 mm; with Bacillus pumilus it was 17 mm. For the same compound, the values for the zone of inhibition at 5000 µg/disc with Micrococcus luteus [6] and in the test with Candida albicans were 14 mm and 27 mm, respectively. The IC50 in test [1] was 0.012 µg; in test [3], 0.031 µg; in test [4], 0.023 µg; in test [7], 0.02. In addition, the Activity was found to be 36.2% in the test with Hepatovirus A, 2.3% in the test on Coxsackievirus B4 and 47.4% in the test with Human alphaherpesvirus 1. In test [5], this compound came in with an inhibition zone (IZ) of 20 mm.

In the case of `N=C1C(=S)N(c2cc(Cl)cc(Cl)c2)C(=O)N1c1cccc(Cl)c1`, the zone of inhibition at 5000 µg/disc with Escherichia coli is 30 mm; with Micrococcus luteus [2] it was 24 mm; in the test with Pseudomonas aeruginosa, 0 mm; in the test with Bacillus subtilis it was 30 mm; with Aspergillus niger, 16 mm; in the test on Bacillus pumilus it was 15 mm. The zone of inhibition at 5000 µg/disc with Micrococcus luteus [6] is 16 mm; with Candida albicans it was 24 mm. Besides, the IC50 in test [1] stood at 0.025 µg; in [3], 0.031 µg; in test [4], 0.041 µg; in test [7], 0.011. The results for the Activity in the test on Hepatovirus A, in the test with Coxsackievirus B4 and in the test with Human alphaherpesvirus 1 were 100%, 41.6% and 36.4%, respectively. In test [5], this compound came in with an inhibition zone (IZ) of 21 mm.

On to `COc1ccc(OC)c(N2C(=O)N(c3ccc(C)cc3)C(=N)C2=S)c1`, for which the zone of inhibition at 5000 µg/disc in the test on Escherichia coli was determined as 16 mm; with Micrococcus luteus [2], 26 mm; in the test on Pseudomonas aeruginosa, 14 mm; in the test on Bacillus subtilis, 16 mm; with Aspergillus niger it was 16 mm; in the test with Bacillus pumilus it was 20 mm. The zone of inhibition at 5000 µg/disc in the test on Micrococcus luteus [6] and in the test with Candida albicans was 17 mm throughout. In addition, the IC50 in test [1] came out at 0.037 µg; in test [3], 0.048 µg; in test [4], 0.014 µg; in [7] it was 0.015. Besides, the Activity with Hepatovirus A amounted to 30.7%; in the test with Coxsackievirus B4, 0%; in the test on Human alphaherpesvirus 1, 50.2%. In addition, the inhibition zone (IZ) in [5] is 17 mm.

As for `COc1cccc2c1C(=O)c1c(O)c3c(c(O)c1C2=O)C[C@@](O)(C(=O)CO)C[C@@H]3O[C@H]1C[C@H](N)[C@H](O)[C@H](C)O1` [DOXORUBICIN], the IC50 in [1] amounted to 0.007 µg; in [3] it was 0.008 µg; in test [4], 0.007 µg.

`Cc1ncc([N+](=O)[O-])n1CCO` [METRONIDAZOLE]: the zone of inhibition at 5000 µg/disc was 33 mm in the test with Aspergillus niger and 27 mm with Candida albicans. Also, the inhibition zone (IZ) in test [5] turned out to be 25 mm.

For the compound `N=C1C(=S)N(c2cc(Cl)cc(Cl)c2)C(=O)N1c1c(Cl)cccc1Cl`, the zone of inhibition at 5000 µg/disc came to 19 mm in the test on Escherichia coli; 27 mm with Micrococcus luteus [2]; 17 mm with Pseudomonas aeruginosa; 19 mm in the test with Bacillus subtilis; 15 mm in the test with Aspergillus niger; 17 mm with Bacillus pumilus. Further, the zone of inhibition at 5000 µg/disc was 16 mm in the test with Micrococcus luteus [6] and 23 mm in the test on Candida albicans. The IC50 in test [1] came out at 0.039 µg; in test [3], 0.064 µg; in [4] it was 0.039 µg; in test [7], 0.02. Also, the Activity in the test on Hepatovirus A is 70.2%; in the test on Coxsackievirus B4 it was 0%; in the test on Human alphaherpesvirus 1 it was 33.6%. The same compound had an inhibition zone (IZ) in [5] of 18 mm.

Take `COc1ccc(OC)c(N2C(=O)N(c3ccc4c(c3)Cc3ccccc3-4)C(=N)C2=S)c1`: the zone of inhibition at 5000 µg/disc with Escherichia coli worked out at 18 mm; in the test on Micrococcus luteus [2], 24 mm; with Pseudomonas aeruginosa, 0 mm; with Bacillus subtilis it was 12 mm; in the test on Aspergillus niger, 14 mm; in the test on Bacillus pumilus, 17 mm. Also, the results for the zone of inhibition at 5000 µg/disc in the test on Micrococcus luteus [6] and in the test with Candida albicans were 16 mm and 14 mm, respectively. In addition, the IC50 in test [1] was determined as 0.048 µg; in test [3], 0.056 µg; in [4] it was 0.047 µg; in test [7], 0.052. Also, the results for the Activity in the test with Hepatovirus A, with Coxsackievirus B4 and with Human alphaherpesvirus 1 were 29.9%, 0% and 32.4%, respectively. The inhibition zone (IZ) in [5] was found to be 18 mm.

As to `N=C1C(=S)N(c2cc(Cl)cc(Cl)c2)C(=O)N1c1cc(Cl)c(Cl)cc1Cl`, the zone of inhibition at 5000 µg/disc with Escherichia coli was determined as 27 mm; in the test with Micrococcus luteus [2] it was 21 mm; in the test with Pseudomonas aeruginosa it was 18 mm; in the test with Bacillus subtilis, 27 mm; in the test with Aspergillus niger it was 15 mm; in the test on Bacillus pumilus, 21 mm. Besides, the zone of inhibition at 5000 µg/disc stood at 16 mm in the test with Micrococcus luteus [6] and 21 mm in the test on Candida albicans. The IC50 came out at 0.017 µg in [1], 0.017 µg in [3], 0.015 µg in [4] and 0.015 in test [7]. The Activity with Hepatovirus A is listed as 80.3%; in the test on Coxsackievirus B4, 20.6%; with Human alphaherpesvirus 1, 96.7%. This compound showed an inhibition zone (IZ) in [5] of 20 mm.

With `N=C1C(=S)N(c2ccccc2)C(=O)N1c1c(Cl)cccc1Cl`, the zone of inhibition at 5000 µg/disc in the test on Escherichia coli came to 18 mm; in the test on Micrococcus luteus [2] it was 26 mm; in the test with Pseudomonas aeruginosa, 15 mm; in the test with Bacillus subtilis, 18 mm; with Aspergillus niger it was 17 mm; with Bacillus pumilus, 18 mm. Moreover, the zone of inhibition at 5000 µg/disc turned out to be 14 mm in the test on Micrococcus luteus [6] and 23 mm in the test with Candida albicans. Also, the Activity with Hepatovirus A is 0%; in the test on Coxsackievirus B4, 0%; in the test on Human alphaherpesvirus 1, 33.3%. Further, the inhibition zone (IZ) in [5] was 16 mm.
